In PMC5760963 (Journal of Pharmaceutical Analysis, 2012):

Columns and labels:
[1] = assay type: in vivo; conditions: human, plasma, po, 75 mg, 75 mg oral, fed, healthy Indian subjects, mean ±SD; for AUC(0-t): AUC 0–48, reference formulation (TAMIFLU); for AUC(0-inf): reference formulation (TAMIFLU); for half-life: t1/2, reference formulation (TAMIFLU)
Procedure, shortened: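 Healthy Indian volunteers (n=42), fed, single oral 75 mg capsule of test compound, test and reference formulations over two periods. Blood taken 0–48 h into K3EDTA tubes on ice (<10 °C). Plasma mixed 95:5 v/v with dichlorvos stock (4 mg/mL) and stored at −20 °C, then below −70 °C. Parent and carboxylate metabolite measured by validated LC–MS/MS. Calibration ranges were 0.5–200 and 2.0–800 ng/mL.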

[2] = Stability of analytes in spiked human plasma and wet extract; assay type: physicochemical; conditions: for Mean stability sample ±SD: n=6
Procedure, shortened: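 Human blank plasma spiked at LQC (OST/OSTC 1.5/6.0 ng/mL) and HQC (160/640 ng/mL), with dichlorvos as esterase inhibitor. Bench top (room temperature), autosampler (wet extract), freeze-thaw and long term (−20 °C, −70 °C) stability were tested, six replicates per level. Samples were thawed in an ice bath below 10 °C and extracted. Stability was read as analyte/IS area ratio by LC–MS/MS against freshly prepared comparison standards.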

[3] = cited from earlier work
[4] = cited from earlier work; for renal excretion (share of dose): 100 mg dose, as OSTC or as unchanged drug
[5] = hydrolysis controlled; cited from earlier work
[6] = Bench top stability (ambient temperature), 12 h, HQC (160/640 ng/mL OST/OSTC)
[7] = Bench top stability (ambient temperature), 12 h, HQC, vs comparison samples
[8] = Bench top stability (ambient temperature), 12 h, LQC (1.5/6.0 ng/mL OST/OSTC)
[9] = Bench top stability (ambient temperature), 12 h, LQC, vs comparison samples
[10] = Freeze & thaw stability in plasma, 5 cycles, −20 °C, HQC
[11] = Freeze & thaw stability in plasma, 5 cycles, −20 °C, LQC
[12] = Freeze & thaw stability in plasma, 5 cycles, −70 °C, HQC
[13] = Freeze & thaw stability in plasma, 5 cycles, −70 °C, LQC
[14] = Long term stability in plasma: 61 days, −20 °C, HQC
[15] = Long term stability in plasma: 61 days, −20 °C, LQC
[16] = Long term stability in plasma: 61 days, −70 °C, HQC
[17] = Long term stability in plasma: 61 days, −70 °C, LQC
[18] = Wet extract stability (5 °C), 25 h, HQC
[19] = Wet extract stability (5 °C), 25 h, LQC
[20] = Wet extract stability (25 °C), 10 h, HQC
[21] = Wet extract stability (25 °C), 10 h, LQC
[22] = following oral administration of OST in healthy volunteers

Compound	AUC(0-t) [1] [ng·h/mL]	AUC(0-inf) [1] [ng·h/mL]	half-life [1] [h]	Mean stability sample ±SD [2, 6] [ng/mL]	Change (%) [2, 7] [%]	Mean stability sample ±SD [2, 8] [ng/mL]	Change (%) [2, 9] [%]	Change (%) [2, 10] [%]	Mean stability sample ±SD [2, 10] [ng/mL]	Change (%) [2, 11] [%]	Mean stability sample ±SD [2, 11] [ng/mL]	Change (%) [2, 12] [%]	Mean stability sample ±SD [2, 12] [ng/mL]	Change (%) [2, 13] [%]	Mean stability sample ±SD [2, 13] [ng/mL]	Change (%) [2, 14] [%]	Mean stability sample ±SD [2, 14] [ng/mL]	Change (%) [2, 15] [%]	Mean stability sample ±SD [2, 15] [ng/mL]	Change (%) [2, 16] [%]	further results
CCC(CC)O[C@@H]1C=C(C(=O)O)C[C@H](N)[C@H]1NC(C)=O [Oseltamivir carboxylate, oseltamivir carboxylate]	3900 ± 721	3990 ± 729	7.5 ± 0.96	653.1 ± 23.7	1.40	5.841 ± 0.495	1.40	−1.57	626.2 ± 22.7	−2.79	5.583 ± 0.553	−1.57	626.0 ± 25.6	0.35	5.762 ± 0.394	−0.85	698.4 ± 16.6	2.72	6.791 ± 0.273	0.43	Mean stability sample ±SD [2, 16]: 707.4 ± 19.0 ng/mL; Change (%) [2, 17]: −1.82%; Mean stability sample ±SD [2, 17]: 6.492 ± 0.328 ng/mL; Change (%) [2, 18]: 0.47%; Mean stability sample ±SD [2, 18]: 647.2 ± 18.2 ng/mL; Change (%) [2, 19]: 4.55%; Mean stability sample ±SD [2, 19]: 5.983 ± 0.556 ng/mL; Change (%) [2, 20]: −0.31%; Mean stability sample ±SD [2, 20]: 642.4 ± 13.4 ng/mL; Change (%) [2, 21]: 5.77%; Mean stability sample ±SD [2, 21]: 6.050 ± 0.393 ng/mL; protein bound [3]: about 43%; renal excretion (share of dose) [4]: 63%; time to maximum plasma levels (Cmax) [4, 22]: ≤ 5 h; time until detectable in plasma [4, 22]: about 30 min
CCOC(=O)C1=C[C@@H](OC(CC)CC)[C@H](NC(C)=O)[C@@H](N)C1 [Oseltamivir, oseltamivir]	153 ± 35	163 ± 37	4.97 ± 3.27	167.0 ± 9.5	0.60	1.430 ± 0.043	2.14	−3.05	159.3 ± 9.1	−4.23	1.364 ± 0.075	−2.44	160.2 ± 5.4	1.41	1.442 ± 0.070	1.18	172.3 ± 3.9	−3.61	1.635 ± 0.096	0.59	stability of OST concentration in samples kept on ice [5]: up to 1 h; Mean stability sample ±SD [2, 16]: 171.1 ± 3.7 ng/mL; Change (%) [2, 17]: −1.81%; Mean stability sample ±SD [2, 17]: 1.632 ± 0.035 ng/mL; Change (%) [2, 18]: 1.81%; Mean stability sample ±SD [2, 18]: 169.2 ± 7.4 ng/mL; Change (%) [2, 19]: 5.71%; Mean stability sample ±SD [2, 19]: 1.481 ± 0.086 ng/mL; Change (%) [2, 20]: 3.61%; Mean stability sample ±SD [2, 20]: 172.1 ± 10.4 ng/mL; Change (%) [2, 21]: 4.29%; Mean stability sample ±SD [2, 21]: 1.460 ± 0.077 ng/mL; renal excretion (share of dose) [4]: 3%
